# Bioassay records (PubChem BioAssay)
# T cruzi inh: inhibitors of intracellular T. cruzi growth, primary screen, luminescence, NIH3T3 host cells; T. cruzi beta-gal in NIH3T3, 90 h; inhibition, % (concentration not given with the values); 300,000 compounds, 1.4% hits; AID 1885, 2009;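 active = mean inhibition across valid replicates above about 55%, limit read from the data; inconclusive = mean below that limit but half or more replicates reach it; inactive = mean below it, under half of replicates reach it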;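 also: signal also drops with host cell toxicity which is not excluded here; higher percent means less beta-gal luminescence so fewer parasites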
#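 System: NIH/3T3 fibroblasts plus reporter T. cruzi. Medium: DMEM plus 2% FBS. Probe or stimulus: 5000 reporter trypomastigotes per well. Compound: single 50 nL compound addition per well in DMSO. Incubation: co-culture of at least 90 h after 3 h attachment. Detection: GalScreen β-gal luminescence, detergent lysis, 60 min. Evaluation: parasite load inhibition, %.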
# PolyA inh: polyadenylation inhibitors in yeast reporter cells, primary screen, luminescence, S. cerevisiae. 300,000 compounds, 0.02% hits. activity score, % at 12 µM. S. cerevisiae SKY197-pL101 polyadenylation reporter, beta-gal luminescence; efflux-impaired pdr1/pdr3 knockout yeast; score 100 = 6 SD above DMSO;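 active = lowest replicate activity score at least 50, where 100 means six control SD above control mean; inconclusive = lowest score under 50 but half or more replicates reach 50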;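 also: yeast exposed to compound for 9 h at 30 °C; higher score means more reporter readthrough which indicates perturbed polyadenylation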
# Calb FLC: C. albicans growth inhibition with fluconazole, primary screen, CaCi-2 strain, Alamar Blue fluorescence; C. albicans CaCi-2 + fluconazole, 48 h; growth inhibition, % (no concentration beside the values); 300,000 compounds, 0.57% hits;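 active = growth inhibition above about 58% in most replicates, limit read from the data, passing the limit was not always enough; inconclusive = exactly half the replicates above a set limit; inactive = most replicates below a set limit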;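 also: all wells also contain fluconazole at 8 µg/ml as a sub-toxic cotreatment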
# Beta cell apopt: inhibitors of cytokine-induced beta cell apoptosis, primary screen, luminescence; INS-1E cytokine-induced death, ATP luminescence, 48 h; percent of positive-control rescue, neutral wells zero; protection from apoptosis, % (test concentration not listed); 300,000 compounds, 0.8% hits;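 active = Every replicate reaches about 75%, or at least half do and their mean reaches it too, limit read from the data; inconclusive = At least half of replicates reach the limit but their mean does not; inactive = Under half of replicates reach the limit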;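 also: higher means more ATP so stronger rescue from cytokine killing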
# HIF act: HIF pathway transcriptional activators, primary screen, cell-based, U2OS HRE-luciferase, luminescence. U2OS HRE-luciferase reporter; normalized: DMSO 0%, desferrioxamine 100%. activation, % at 7.5 µM (by protocol). 300,000 compounds, 0.32% hits;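 active = mean activation of at least 10% of the iron chelator positive control signal, with at least half of replicates also reaching 10%; inconclusive = mean and replicate majority disagree about reaching 10%; inactive = mean and most replicates under 10%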
# CSC inhib: cancer stem cell viability inhibitors, primary screen, luminescence; cancer stem cell-like cells viability; inhibition, % at 7.5 µM; 300,000 compounds, 1.1% hits; in the data active = inhibition above about 75%; inconclusive = no clear call, values can overlap the other calls; tested in HMLE shEcad cells
# A number is an active result; - = inactive; ? = inconclusive; . = no result given; ! = a repeat was not active. An excerpt weighted towards active compounds, which were near 3.1% of everything screened.
SMILES,T cruzi inh,PolyA inh,Calb FLC,Beta cell apopt,HIF act,CSC inhib
Cc1c(Cl)c([N+](=O)[O-])nn1CCCC(=O)N(Cc1ccccc1)Cc1ccccc1,64,-,-,-,-,-
CCCCN(C)C(=O)c1nc2ccccn2c1CN1CCC[C@H]1CO,-,-,-,-,-,-
O=C1c2ccccc2NC(c2cn[nH]c2-c2ccc(Cl)cc2)N1O (stereo not drawn),-,-,91,-,-,-
CC1S/C(=N/N=C/c2cccc([N+](=O)[O-])c2)NC1=O (stereo not drawn),-,-,-,-,-,88.0
O=C(COc1ccccc1F)Nc1ccc(S(=O)(=O)N2CCCC2)cc1,.,.,.,-,.,.
CNC[C@H](Cc1cccc2ccccc12)NC[C@H](CCSC)NCC1CCC(C(C)(C)C)CC1 (stereo partly drawn),.,.,.,-,.,90
CC1CCN(C(=O)CSc2nnc(-c3ccccc3F)o2)CC1,-,-,-,-,-,-
CC(C)CC(=O)NC(NC(=S)Nc1cccc2cccnc12)C(Cl)(Cl)Cl (stereo not drawn),-,-,-,-,-,-
O=C(O)C(Cc1ccc(O)cc1)N1C(=O)C2CCCCC2C1=O (stereo not drawn),-,-,-,-,-,-
CN(CC(=O)N1CCN(c2ccccc2)CC1)C1CCCc2ccccc21 (stereo not drawn),-,-,-,-,-,-
Cc1cc(C)cc(OCC(=O)N/N=C/c2ccc([N+](=O)[O-])o2)c1,60,-,?,-,-,-
O=[N+]([O-])c1ccc(Cl)c(S(=O)(=O)Nc2ccc(-c3ccc(N4CCCC4)nn3)cc2)c1,-,-,-,-,-,-
N#C/C(=C/c1ccc(F)cc1)c1nnc(NC(=O)c2ccccc2)s1,-,-,-,-,-,-
O=C(CSc1nnc(-c2ccc(F)cc2)c2ccccc12)Nc1ccccc1,-,-,-,-,-,-
OCCC1CN(Cc2cccc(-n3cccn3)c2)CCN1Cc1ccccc1 (stereo not drawn),-,-,-,-,-,-
CN(c1ccccc1)c1ccc(/C=C/[N+](=O)[O-])cc1,-,-,-,89,-,-
CCCc1c(C(=O)NNc2cccc(Cl)c2)cnn1-c1ccccc1,-,-,-,-,-,80
CNCCCOc1ccc(C(C)(C)c2ccccc2)cc1,-,-,-,.,-,.
Cc1ccc(-c2nc3ncccn3c2Nc2ccc3c(c2)OCO3)o1,-,-,-,-,-,-
CCOc1ccc(C(=O)NC(=S)Nc2ccccc2N2CCC(C)CC2)cc1[N+](=O)[O-],55.0,-,-,-,-,-
CC(C(=O)N(C)Cc1ccccc1)N1CCN(C/C=C/c2ccccc2)CC1 (stereo not drawn),60.4,-,-,-,-,.
CCN1CCN(Cc2ccc(NC(=O)c3ccc(C)c(NC(=O)C(=O)c4c[nH]c5ccccc45)c3)cc2C(F)(F)F)CC1,-,-,-,110,-,102!
Cc1ccc(CSc2nnc(-c3ccc4c(c3)OCO4)o2)cc1,-,-,-,-,-,-
COc1ccc(N(CC(=O)NCCC2=CCCCC2)S(=O)(=O)c2ccc(C)cc2)cc1,62,-,-,-,-,-
COc1ccc(C(=O)c2cc([N+](=O)[O-])ccc2N2CCOCC2)cc1,-,-,-,-,-,-
SMILES,T cruzi inh,PolyA inh,Calb FLC,Beta cell apopt,HIF act,CSC inhib
Cc1nc2c(nnn2Cc2ccccc2)c(=O)[nH]1,-,-,-,-,-,-
Cc1ccc(C2CC2C(=O)NNC(=S)Nc2cccc(Cl)c2)cc1 (stereo not drawn),-,-,111.9,-,-,-
O=[N+]([O-])c1ccc(N2CCN(S(=O)(=O)c3ccc(Cl)c(Cl)c3)CC2)cc1NCCN1CCOCC1,56,-,-,-,-,-
COc1cc(/C=C2\COC/C(=C\c3ccc(O)c(OC)c3)C2=O)ccc1O,-,-,-,-,-,86.7
CCOc1ccccc1NC(=O)CSc1nnc(NC(=O)c2ccco2)s1,-,-,-,-,-,-
N=c1c2c(n(Cc3ccc(Br)cc3)c3c1CCC3)CCCC2,67,-,-,115,-,-
C#CCOCCOCCOCCNc1nc(N2CCN(C(=O)CCCCCCCCCCNC(=O)[C@H]([C@@H](C)CC)n3cc(CCCCCN)nn3)CC2)nc(N2CCN(C(=O)CCCCCCCCCCNC(=O)[C@@H]([C@H](C)O)n3cc(C)nn3)CC2)n1,.,.,.,81,.,109
O=C(Nc1ccccc1N1CCCC1)c1ccc([N+](=O)[O-])o1,62.4,-,-,-,-,-
CN(C)CCN(C)Cc1ccccc1Sc1cccc2ccccc12,-,-,-,-,-,.
Oc1cccc(Nc2ncnc3c2oc2ccccc23)c1,-,-,91,-,-,-
O=S1(=O)C=C(Sc2nc3ccccc3s2)c2ccccc21,69,-,-,122,-,141
CCN1CCc2c(sc(NC(=O)c3cc4ccccc4cc3OC)c2C(N)=O)C1,58.4,-,.,-,-,-
CCOC(=O)Cn1c(=O)oc2cc(S(=O)(=O)N(C)c3ccc(OC)cc3)ccc21,-,-,-,-,-,-
COC(=O)c1cn(-c2ccccc2)nc1-c1ccncc1,-,-,-,-,-,.
N=C(N)SCc1nc2ccccc2c(=O)n1-c1ccccc1Cl,-,-,-,-,-,93.0
O=[N+]([O-])c1ccc(S(=O)(=O)Nc2ccc(-c3ccc(N4CCCC4)nn3)cc2)cc1,55,-,-,-,-,-
C[N+]1(CC(=O)OC2CCCCCCCCCCC2)CCCC1,-,-,99,-,-,-
COc1ccc(N(CC(=O)Nc2cc(C)ccc2C)S(=O)(=O)c2ccccc2[N+](=O)[O-])c(OC)c1,-,-,-,-,-,-
COC(=O)c1ccc(CSc2nc3c(c(=O)n2-c2ccc(F)cc2)SCC3)o1,-,-,-,.,11,.
CC1(C)CC(=O)C2=C(C1)OC1=C(C(=O)CC(C)(C)C1)C2c1ccc(O)c([N+](=O)[O-])c1,-,-,-,-,-,-
CCOc1ccc2nc(COC(=O)c3ccncc3)c(C(=O)c3ccccc3)[n+]([O-])c2c1,-,-,-,-,-,-
Cc1ccccc1Nc1nc(NCc2ccco2)c2ccccc2n1,58,-,-,-,-,-
Cc1cc(C)cc(NC(=O)CCc2nc3sc4c(c3c(=O)[nH]2)CCCC4)c1,-,-,-,.,-,89.0
COc1cccc(/C=N/NC(=O)NC23CC4CC(CC(C4)C2)C3)c1O,-,-,-,-,-,-
O=C(NC(=S)NC1C2CC3CC(C2)CC1C3)c1ccccc1 (stereo not drawn),-,-,-,-,-,-
CC(C)C[C@H]1CN=C(Nc2ccccc2)N1CC1CCC(C(C)(C)C)CC1 (stereo partly drawn),.,.,.,110.7,.,78.6
